# Source: ChEMBL document CHEMBL2321751, “Optimization of chloronitrobenzamides (CNBs) as therapeutic leads for human African trypanosomiasis (HAT)” (J Med Chem, 2013)
# How the values were obtained:
# [1] = system: Trypanosoma brucei brucei; test: Antitrypanosomal activity against blood stream stage of Trypanosoma brucei brucei after 48 hrs by Cell Titre Glo assay; assay type: functional, organism-based
# How it was run: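 Culture-adapted parasites were grown in HMI-9 with 10% heat-inactivated FBS, 10% Serum Plus and penicillin/streptomycin to 1 × 10⁶ cells/mL, then diluted to 1 × 10⁴ cells/mL. DMSO dilution series were pin-transferred and plates held 48 h at 37 °C in 5% CO2. After 30 min at room temperature, CellTiter-Glo was added and luminescence read after 8 min.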
# HEK293 = test: Cytotoxicity against HEK293 cells after 72 hrs by Cell Titre Glo assay; assay type: cell-based; settings: Homo sapiens, HEK293, 72 h
# How it was run: (§1)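 Human cells grown to 80% confluence were plated in 384-well format and received compound dilutions by pin tool. After 72 h at 37 °C in 5% CO2, viability was measured by CellTiter-Glo luminescence.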
# HepG2 = test: Cytotoxicity against human HepG2 cells after 72 hrs by Cell Titre Glo assay; assay type: cell-based; settings: HepG2, 72 h; how it was run: as §1
# Raji = test: Cytotoxicity against human Raji cells after 72 hrs by Cell Titre Glo assay; assay type: cell-based; how it was run: as §1
# [2] = Permeability of the compound at pH 7.4 by PAMPA; assay type: ADME; settings: for Papp: PAMPA, read-out: permeability
# How it was run: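 Compound (10 mM DMSO stock) was diluted in system solution buffer pH 7.4 and placed in the donor chamber of a PAMPA sandwich whose membrane was coated with GIT lipid. Acceptor buffer filled the acceptor chamber, and the assembly was stirred for 30 min. Donor and acceptor UV spectra (250–500 nm) were compared with a reference to give the permeability coefficient. Run in triplicate.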
# [3] = system: Trypanosoma brucei gambiense; test: Antitrypanosomal activity against Trypanosoma brucei gambiense KO48 after 70 hrs by Alamar Blue assay; assay type: functional, organism-based; settings: KO48, 70 h
# How it was run: (§2)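 T. b. gambiense strains were grown in HMI-9 with 15% heat-inactivated FBS and 5% human serum. 10000 trypanosomes per well were seeded into serial drug dilutions and held 70 h at 37 °C in humidified 5% CO2. Resazurin was then added for a further 4–6 h, and fluorescence was read (ex 536/em 588 nm). IC50 was taken by linear regression from sigmoidal dose-inhibition curves.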
# [4] = system: Trypanosoma brucei brucei; test: Antitrypanosomal activity against Trypanosoma brucei brucei 221 after 48 hrs by Cell Titre Glo assay; assay type: functional, organism-based; settings: Trypanosoma brucei, 221, 48 h
# How it was run: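 Bloodstream-form parasites grown in HMI-9 with 10% heat-inactivated FBS, 10% Serum Plus and penicillin/streptomycin at 37 °C, 5% CO₂, to 1 × 10⁶ cells/mL. Diluted to 1 × 10⁴ cells/mL, then dosed with a DMSO dilution series by pin transfer. Incubated 48 h at 37 °C, 5% CO₂. Viability read by CellTiter-Glo luminescence. EC₅₀ from a variable-slope sigmoidal fit. Mean of six replicates, errors as 95% CI.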
# BJ = test: Cytotoxicity against human BJ cells after 72 hrs by Cell Titre Glo assay; assay type: cell-based; how it was run: as §1
# [5] = system: Trypanosoma brucei gambiense; test: Antitrypanosomal activity against Trypanosoma brucei gambiense DAL 898R after 70 hrs by Alamar Blue assay; assay type: functional, organism-based; how it was run: as §2
# [6] = Kinetic solubility of the compound in PBS buffer at pH 7.4 after 18 hrs by UV spectrophotometric analysis; assay type: physicochemical; settings: for solubility kinetic at 18 h: PBS buffer, pH 7.4, read-out: Kinetic_solubility; for Kinetic_solubility: buffer, pH 7.4, 18 h, BLD = below limit of detection
# How it was run: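 Compound from a 10 mM stock was added to PBS pH 7.4 and left 18 h at room temperature. The suspension was filtered, and the filtrate was mixed 1:1 with 1-propanol. Solubility was derived from UV spectrum AUC (250–500 nm) relative to a 1-propanol/PBS reference. Run in triplicate.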
# [7] = system: Trypanosoma brucei rhodesiense; test: Antitrypanosomal activity against bloodstream forms of wild type Trypanosoma brucei rhodesiense STIB900 after 70 hrs by Alamar Blue assay; assay type: functional, organism-based; settings: STIB900, 70 h
# How it was run: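 T. b. rhodesiense STIB 900 was cultured in MEM with Earle's salts and Baltz supplements (0.2 mM 2-mercaptoethanol, 1 mM Na-pyruvate, 0.5 mM hypoxanthine, 15% heat-inactivated horse serum). 2000 bloodstream forms per well were exposed to serial drug dilutions for 70 h at 37 °C in humidified 5% CO2. Resazurin followed for 2–4 h, read by fluorescence (ex 536/em 588 nm). IC50 came from sigmoidal curves by linear regression.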
# [8] = system: Trypanosoma brucei gambiense; test: Antitrypanosomal activity against Trypanosoma brucei gambiense STIB930 after 70 hrs by Alamar Blue assay; assay type: functional, organism-based; settings: STIB930, 70 h; how it was run: as §2
Compound,EC50 [1] [nM],EC50 (HEK293) [µM],EC50 (HepG2) [µM],EC50 (Raji) [µM],Papp [2] [×10⁻⁶ cm/s],EC50 [4] [nM],EC50 (BJ) [µM],further results
COc1cccc2sc(NC(=O)c3cc([N+](=O)[O-])ccc3Cl)nc12,500,–,–,–,–,–,–,–
O=C(Nc1cccc(C(F)(F)F)c1)c1cc([N+](=O)[O-])ccc1Cl,950,–,–,–,–,–,–,–
O=C(Nc1cc(C(F)(F)F)ccc1Cl)c1cc([N+](=O)[O-])ccc1Cl,520,–,–,–,–,–,–,–
O=C(Nc1cccc(Br)c1)c1cc([N+](=O)[O-])ccc1Cl,1800,–,–,–,–,–,–,–
COc1ccc2nc(NC(=O)c3cc([N+](=O)[O-])ccc3Cl)sc2c1,980,–,–,–,–,–,–,–
Cc1ccc2nc(NC(=O)c3cc([N+](=O)[O-])ccc3Cl)sc2c1,1100,–,–,–,–,–,–,–
Cc1ccc2nc(NC(=O)c3cc([N+](=O)[O-])ccc3Cl)[nH]c2c1,> 33000,–,–,–,–,–,–,–
O=C(Nc1cccc(-c2nc3ccccc3o2)c1)c1cc([N+](=O)[O-])ccc1Cl,290,> 25,> 25,> 25,45,480,> 25,EC50 [3]: 460 nM; EC50 [5]: 620 nM; solubility kinetic at 18 h [6]: 0.47 µM; EC50 [7]: 370 nM; EC50 [8]: 210 nM
Cc1ccc(-c2nc3cc(Cl)ccc3o2)cc1NC(=O)c1cc([N+](=O)[O-])ccc1Cl,> 33000,–,–,–,–,–,–,–
O=C(Nc1ccc(-c2nc3ccccc3o2)cc1)c1cc([N+](=O)[O-])ccc1Cl,6100,–,–,–,–,–,–,–
O=C(Nc1cccc(-c2nc3ncccc3o2)c1)c1cc([N+](=O)[O-])ccc1Cl,3100,–,–,–,–,–,–,–
O=C(Nc1ccc(-c2nc3ccccc3[nH]2)cc1)c1cc([N+](=O)[O-])ccc1Cl,4100,–,–,–,–,–,–,–
O=C(Nc1ccc(Cl)c(C(F)(F)F)c1)c1cc([N+](=O)[O-])ccc1Cl,–,> 27,> 27,> 27,8,1100,> 27,EC50 [3]: 1300 nM; EC50 [5]: 1600 nM; solubility kinetic at 18 h [6]: 0.58 µM; EC50 [7]: 1800 nM; EC50 [8]: 820 nM
O=C(Nc1cc(C(F)(F)F)cc(C(F)(F)F)c1)c1cc([N+](=O)[O-])ccc1Cl,–,14,> 27,14,44,9600,22,Kinetic_solubility [6]: BLD
O=C(Nc1nc(-c2ccc(F)c(F)c2)cs1)c1cc([N+](=O)[O-])ccc1Cl,–,8.3,> 27,13,37,2500,> 27,EC50 [3]: 630 nM; EC50 [5]: 1600 nM; Kinetic_solubility [6]: BLD; EC50 [7]: 1500 nM; EC50 [8]: 560 nM
O=C(Nc1nc(-c2ccc(Cl)cc2)cs1)c1cc([N+](=O)[O-])ccc1Cl,–,15,> 27,12,3,4600,18,Kinetic_solubility [6]: BLD
O=C(Nc1ccc(-c2nc3ccccc3s2)cc1)c1cc([N+](=O)[O-])ccc1Cl,–,> 27,> 27,> 27,–,1100,> 27,"permeability ([2]; pampa, BLD = below limit of detection): BLD; Kinetic_solubility [6]: BLD"
O=C(Nc1cc(-c2nc3ccccc3o2)ccc1F)c1cc([N+](=O)[O-])ccc1Cl,–,> 25,> 25,> 25,214,300,> 25,Kinetic_solubility [6]: BLD
Nc1nc(N)nc(Nc2ccc([As]3SCC(CO)S3)cc2)n1 (configuration not stated) [MELARSOPROL],–,–,–,–,–,–,–,EC50 [3]: 14 nM; EC50 [5]: 12 nM; EC50 [7]: 7.2 nM; EC50 [8]: 6.7 nM
N=C(N)c1ccc(OCCCCCOc2ccc(C(=N)N)cc2)cc1 [PENTAMIDINE],–,–,–,–,–,12,–,EC50 [3]: 51 nM; EC50 [5]: 0.9 nM; EC50 [7]: 0.6 nM; EC50 [8]: 0.7 nM
